Results as given in ChEMBL document CHEMBL5046302, “Identification and Evaluation of Brominated Carbazoles as a Novel Antibiotic Adjuvant Scaffold in MRSA” (2022).
The source made the active and inactive calls. The calls are words filed in the database; no cut-off is given here.

What was measured:
Format in all cases: functional
Staphylococcus aureus [1] = experiment: Potentiation of oxacillin induced antibacterial activity against methicillin-resistant Staphylococcus aureus ATCC 43300 assessed as oxacillin MIC at 25 uM after 18 hrs by CLSI protocol based broth microdilution assay
Staphylococcus aureus [2] = experiment: Potentiation of oxacillin induced antibacterial activity against methicillin-resistant Staphylococcus aureus USA100 assessed as fold change in oxacillin MIC at 25 uM after 18 hrs by CLSI protocol based broth microdilution assay
Staphylococcus aureus [3] = experiment: Potentiation of ampicillin induced antibacterial activity against methicillin-resistant Staphylococcus aureus ATCC 43300 assessed as fold change in ampicillin MIC at 25 uM after 18 hrs by CLSI protocol based broth microdilution assay
Staphylococcus aureus [4] = experiment: Potentiation of cefoxitin induced antibacterial activity against methicillin-resistant Staphylococcus aureus ATCC 43300 assessed as fold change in cefoxitin MIC at 25 uM after 18 hrs by CLSI protocol based broth microdilution assay
Staphylococcus aureus [5] = experiment: Potentiation of oxacillin induced antibacterial activity against methicillin-resistant Staphylococcus aureus assessed as fold decrease in mecA gene expression at 25 uM by RT-qPCR analysis
Method in brief: (§1)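 Fold dampening is the relative mRNA level of the gene, normalised to 16S rRNA, in oxacillin-treated cells divided by that in cells cotreated with oxacillin plus carbazole. Carbazole was used at 25 or 50 μM, as given in each line.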

Staphylococcus aureus [6] = experiment: Potentiation of oxacillin induced antibacterial activity against methicillin-resistant Staphylococcus aureus assessed as fold decrease in mecI gene expression at 25 uM by RT-qPCR analysis; method in brief: as §1
Staphylococcus aureus [7] = experiment: Potentiation of ampicillin induced antibacterial activity against methicillin-resistant Staphylococcus aureus USA100 assessed as ampicillin MIC at 25 uM after 18 hrs by CLSI protocol based broth microdilution assay
Staphylococcus aureus [8] = experiment: Potentiation of oxacillin induced antibacterial activity against methicillin-resistant Staphylococcus aureus COL assessed as fold change in oxacillin MIC at 25 uM after 18 hrs by CLSI protocol based broth microdilution assay
Staphylococcus aureus [9] = experiment: Upregulation of mecA gene expression in methicillin-resistant Staphylococcus aureus USA100 at 25 uM by RT-PCR method
Staphylococcus aureus [10] = experiment: Potentiation of oxacillin induced antibacterial activity against methicillin-resistant Staphylococcus aureus assessed as fold decrease in blaI gene expression at 50 uM by RT-qPCR analysis; method in brief: as §1
Staphylococcus aureus [11] = experiment: Potentiation of oxacillin induced antibacterial activity against methicillin-resistant Staphylococcus aureus USA300 harboring stk1 deletion mutant assessed as fold change in oxacillin MIC at 50 uM after 18 hrs by CLSI protocol based broth microdilution assay
Staphylococcus aureus [12] = experiment: Potentiation of oxacillin induced antibacterial activity against methicillin-resistant Staphylococcus aureus USA300 harboring stk1 deletion mutant assessed as oxacillin MIC at 50 uM after 18 hrs by CLSI protocol based broth microdilution assay
Staphylococcus aureus [13] = experiment: Upregulation of blaZ gene expression in methicillin-resistant Staphylococcus aureus ATCC 43300 at 50 uM by RT-PCR method

SMILES | MIC (Staphylococcus aureus [1]) | fold change (FC) (Staphylococcus aureus [2]) | fold change (FC) (Staphylococcus aureus [3]) | fold change (FC) (Staphylococcus aureus [4]) | fold change (FC) (Staphylococcus aureus [5]) | fold change (FC) (Staphylococcus aureus [6]) | MIC (Staphylococcus aureus [7]) | fold change (FC) (Staphylococcus aureus [8]) | Activity (Staphylococcus aureus [9]) | fold change (FC) (Staphylococcus aureus [10]) | fold change (FC) (Staphylococcus aureus [11]) | MIC (Staphylococcus aureus [12]) | Activity (Staphylococcus aureus [13])
Brc1cccc2[nH]c3ccccc3c12 | 4 µg/mL | 16 | 2 | 4 | 4 | 1.28 | 8 µg/mL | 1 | inactive | – | – | – | –
Brc1cccc2c1[nH]c1ccccc12 | – | – | – | – | – | – | – | – | – | 1.36 | 1 | 0.25 µg/mL | inactive
